Compound activity: PubChem BioAssay, several laboratories
RORA act = activators of human nuclear receptor RORA; 1.5% of 65,000 active; AID 560; CHO-K1 Gal4-RORA LBD luciferase reporter, luminescence; percent increase over mock-subtracted basal signal; activation, % at 10 µM;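 active means activation above the mean of all tested compounds plus 3 SD, cut at about 49% in these data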;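 further: 0% = DMSO-treated RORA cells and 100% = added signal equal to DMSO minus mock-transfected cells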
Target sequence (P35398 whole entry, looked up, the tested form may be a part): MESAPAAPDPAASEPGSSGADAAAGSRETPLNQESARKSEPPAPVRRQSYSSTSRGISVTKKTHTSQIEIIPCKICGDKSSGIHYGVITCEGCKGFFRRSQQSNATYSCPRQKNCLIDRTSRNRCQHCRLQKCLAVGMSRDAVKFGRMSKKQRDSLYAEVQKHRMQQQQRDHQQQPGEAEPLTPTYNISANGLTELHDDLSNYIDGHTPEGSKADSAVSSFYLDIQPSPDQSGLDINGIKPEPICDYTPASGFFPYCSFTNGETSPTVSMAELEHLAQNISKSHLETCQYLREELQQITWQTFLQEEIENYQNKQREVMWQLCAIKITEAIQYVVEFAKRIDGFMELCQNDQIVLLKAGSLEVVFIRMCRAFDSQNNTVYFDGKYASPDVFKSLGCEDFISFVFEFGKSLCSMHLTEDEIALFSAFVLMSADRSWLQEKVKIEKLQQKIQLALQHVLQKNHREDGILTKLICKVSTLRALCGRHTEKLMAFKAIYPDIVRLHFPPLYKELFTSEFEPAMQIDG
PKA inh = inhibitors of human protein kinase A. 0.1% of 65,000 active. PKA Kemptide phosphorylation, Kinase-Glo ATP luminescence. inhibition, % at 6 µM. AID 524;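 active means inhibition above the screen-wide mean inhibition plus 3 SD, cut at about 21% in these data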
WNV NS2B-NS3 inh = inhibitors of West Nile virus NS2B-NS3 protease; P06935; WNV NS2B-NS3 protease, fluorogenic substrate Ex360/Em465; hits give low values; z-score (test concentration not listed); 0.18% of 65,000 active; AID 577; in the data active means z-score below about -3
SF1 activator = SF-1 (human) activation. Q13285. CHO-K1 Gal4-SF-1 LBD luciferase reporter; % increase over DMSO SF-1-specific signal. activation, % at 10 µM. 1.9% of 65,000 active;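 active means activation above the mean activation of all tested compounds plus 3 SD, cut at about 50% in these data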
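Assay system: CHO-K1 cells co-transfected with Gal4 DBD–human SF-1 LBD, 5xGal4 luciferase reporter / Input: 4,000 cells per well / Incubation: 20 h compound exposure at 37 °C after 1 h cell settling / Detection: SteadyLite luciferase luminescence / Control set: DMSO negative control and −SF1 background wells / Replication: one test per compound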
ROCK2 blocker = ROCK2 (human) kinase inhibition; inhibition, % at 6 µM; 0.35% of 60,000 active; AID 604; purified ROCK2, Kinase-Glo ATP depletion luminescence;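 active means inhibition above the screen-wide mean inhibition plus 3 SD, cut at about 18% in these data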;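 further: plate controls were DMSO wells for no effect and Y-27632 control wells after no-enzyme background subtraction for full effect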
JNK3 inh = blocks human JNK3 kinase activity; purified JNK3 kinase activity, HTS; inhibition, % at 8 µM; 0.61% of 60,000 active; AID 746; in the data active means inhibition above about 17%;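 further: 0% = DMSO and 100% = reference inhibitor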
An asterisk follows results filed as active; . = no result given. A selection: hits, their analogues and other compounds. The true share with any hit is near 3.4%.

SMILES	RORA act	PKA inh	WNV NS2B-NS3 inh	SF1 activator	ROCK2 blocker	JNK3 inh
CCOC(=O)CNC(=O)c1ccc2[nH]c3c(c2c1)CCCC3	12.4	4.8	-0.58	-8.0	6.0	-11.6
COc1ccc(S(=O)(=O)n2nc(OC(=O)c3ccccc3)cc2N)cc1	-13.7	-1.5	-6.36*	-3.0	-0.9	-1.1
Cc1csc(NC(=O)c2ccco2)n1	32.4	1.4	-0.42	15.8	-0.2	7.2
CC1CCC(C(C)C)C(OC(=O)CSc2n[nH]c(=O)[nH]c2=O)C1 (stereo not given)	8.8	8.8	0.45	1.0	0.1	-3.1
O=C(COC(=O)C1CC1)c1c[nH]c2ccccc12	106.1*	2.3	0.47	37.2	0.9	2.2
O=C(O)c1n[nH]c2ccccc12	-4.0	0.6	0.21	-6.5	.	.
O=c1cc(O)c2c(=O)n3c4c(cccc4c2o1)CCC3	3.4	6.4	-0.88	-3.8	0.6	-4.2
O=C1NCC2=C1C(c1ccc(Br)cc1)Nc1ccccc1N2 (stereo not given)	.	.	0.81	.	.	.
Cc1csc(N(C)C(=O)CSc2nnc(COc3cccc4ccccc34)o2)n1	-40.8	8.0	-0.14	-45.9	4.9	4.8
O=c1oc2ccccc2cc1-c1cn2cccnc2n1	55.0*	0.9	0.76	36.5	-12.5	-2.2
CCCCCn1c(SCCN2CCOCC2)nc2c1c(=O)[nH]c(=O)n2C	-10.1	5.1	-1.65	10.2	1.8	2.4
CCC(C)OC(=O)c1[nH]c2c(c1C)C(=O)CC(c1ccc(N(C)C)cc1)C2 (stereo not given)	43.9	-6.6	-1.43	56.8*	-0.2	0.8
Fc1cc2nc(-c3ccncc3)[nH]c2cc1F	20.6	23.8*	1.14	6.6	.	.
O=C(Nc1ccc(S(=O)(=O)N2CCCCCC2)cc1)c1ccco1	63.4*	8.8	0.23	32.6	0.9	4.5
O=C(Nc1cccc2nsnc12)c1ccc2c(c1)OCCO2	69.6*	10.5	0.17	54.2*	8.6	6.1
O=C(CSc1ncn[nH]1)Nc1ccc(Cl)c(Cl)c1	-9.0	-8.7	0.00474	13.0	-5.4	-1.8
Cc1ccc(CN2C(=O)CCC2C(=O)NCCN(CC(C)C)CC(C)C)cc1 (stereo not given)	-0.9	4.7	1.87	-5.6	-0.8	6.3
CCCCOCP(=O)(CCCC)COCCCC	8.8	5.5	-1.02	-1.6	5.8	-0.3
CCOCCOC(=O)c1[nH]c2c(c1C)C(=O)CC(c1ccc(N(C)C)cc1)C2 (stereo not given)	5.6	3.0	0.81	24.1	5.2	-7.0
Cc1ccccc1OCC(=O)Nc1ccccc1CO	27.1	-0.8	-0.35	16.0	1.1	3.7
COCCCN(C(C)=O)c1nc(-c2ccccc2)cs1	34.9	5.3	-0.64	78.9*	4.0	6.9
COc1ccc(S(=O)(=O)n2nc(OC(=O)c3cccs3)cc2N)cc1	-3.5	1.9	-5.56*	-9.9	4.3	-6.0
O=C(Nc1nc(-c2ccc(S(=O)(=O)N3CCCC3)cc2)cs1)c1ccco1	27.6	3.8	-0.17	3.4	6.3	1.9
Cc1ccc(/C=N/c2sc3c(c2C#N)CCCCC3)o1	12.3	8.0	-0.62	54.4*	16.5	-4.5
O=C(NCCN1C(=O)C2C3C=CC(C3)C2C1=O)Nc1ccc(Br)cc1 (stereo not given)	84.3*	4.4	-0.11	83.7*	0.9	-13.5
SMILES	RORA act	PKA inh	WNV NS2B-NS3 inh	SF1 activator	ROCK2 blocker	JNK3 inh
CCc1ccc(NC(=O)c2cccnc2)cc1	-2.9	-2.7	0.44	32.6	-4.4	1.5
Nc1cccc2cnccc12	8.9	-6.2	1.02	-17.9	25.6*	-5.9
CN(C)c1oc(-c2ccc(OCc3ccccc3)cc2)nc1C#N	6.8	-1.2	-0.21	61.2*	-0.9	-13.1
COc1ccc(CNC(=O)c2cc(-c3ccco3)on2)cc1	-12.7	-0.6	-1.6	-4.6	0.9	2.9
O=C(Nc1ccc2c(c1)CCC2)C1CCCN(c2ncccn2)C1 (stereo not given)	31.3	7.8	0.98	69.3*	3.9	-8.9
Cc1ccc(-c2nc3cccnc3s2)cc1NC(=O)c1ccco1	21.0	-2.0	0.6	59.0*	-1.8	6.0
CCCN1Cc2cccc(C(=O)NCc3ccc4c(c3)OCO4)c2C1=O	4.0	7.3	0.42	5.0	4.7	23.8*
CCOC(=O)c1ccc2[nH]c3c(c2c1)CCCCC3=O	47.0	15.3	0.78	35.3	5.9	23.7*
CN(C)c1nc(N)nc(Cn2ccnc2)n1	-21.1	6.9	2.54	0.3	3.7	0.9
